Only a selection was taken, and hits are over-represented in it overall.
pCIP destab – p/CIP protein destabilization | Q05BA5 | F442A p/CIP-EGFP cells, EGFP fluorescence, 16 h | AID 1984 | 0.01% of 290,000 active | decrease of EGFP signal, % at 10 µM;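 active = EGFP signal decrease of at least 30% at 10 µM or well 3 SD below plate mean, unless failing retest; inactive = the rest, including hits failing retest or dose response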
Cl transport mod – modulates chloride dependent transport by human KCC2 | B-score of Tl+ flux slope (higher = more flux/activation; lower = inhibition) at 10 µM | 2.2% of 190,000 active | KCC2 cells, thallium flux FluoZin-2 fluorescence;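 active = thallium flux slope and its plate-corrected score both differing from the plate sample mean at a set confidence after two filtering rounds, in either direction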;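 also: slope of fluorescence scaled to starting intensity during 10 to 20 s after thallium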
V-ATPase pHluor – yeast V-ATPase proton transport regulation by pHLuorin | S. cerevisiae, pHLuorin cytosolic pH fluorescence | response, % at 10 µM | 0.37% of 350,000 active; in the data active = response mostly above about 7.3%, no sharp cut-off; inactive = mostly below about 5.4%; also: actives read high
ABCB6 inh 2 – inhibitors of human ABC transporter ABCB6 | K562-ABCB6 porphyrin accumulation, flow cytometry, 1 h; hits give low values | fluorescence ratio to DMSO, % at 10 µM | 0.19% of 360,000 active | Q9NP58;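 active = fluorescence ratio to DMSO below 75%, the collection mean minus 3 SD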;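 also: signal is porphyrin accumulated inside mitochondria; lower ratio means ABCB6 inhibition with less porphyrin fluorescence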
Target sequence (Q9NP58 whole entry, looked up): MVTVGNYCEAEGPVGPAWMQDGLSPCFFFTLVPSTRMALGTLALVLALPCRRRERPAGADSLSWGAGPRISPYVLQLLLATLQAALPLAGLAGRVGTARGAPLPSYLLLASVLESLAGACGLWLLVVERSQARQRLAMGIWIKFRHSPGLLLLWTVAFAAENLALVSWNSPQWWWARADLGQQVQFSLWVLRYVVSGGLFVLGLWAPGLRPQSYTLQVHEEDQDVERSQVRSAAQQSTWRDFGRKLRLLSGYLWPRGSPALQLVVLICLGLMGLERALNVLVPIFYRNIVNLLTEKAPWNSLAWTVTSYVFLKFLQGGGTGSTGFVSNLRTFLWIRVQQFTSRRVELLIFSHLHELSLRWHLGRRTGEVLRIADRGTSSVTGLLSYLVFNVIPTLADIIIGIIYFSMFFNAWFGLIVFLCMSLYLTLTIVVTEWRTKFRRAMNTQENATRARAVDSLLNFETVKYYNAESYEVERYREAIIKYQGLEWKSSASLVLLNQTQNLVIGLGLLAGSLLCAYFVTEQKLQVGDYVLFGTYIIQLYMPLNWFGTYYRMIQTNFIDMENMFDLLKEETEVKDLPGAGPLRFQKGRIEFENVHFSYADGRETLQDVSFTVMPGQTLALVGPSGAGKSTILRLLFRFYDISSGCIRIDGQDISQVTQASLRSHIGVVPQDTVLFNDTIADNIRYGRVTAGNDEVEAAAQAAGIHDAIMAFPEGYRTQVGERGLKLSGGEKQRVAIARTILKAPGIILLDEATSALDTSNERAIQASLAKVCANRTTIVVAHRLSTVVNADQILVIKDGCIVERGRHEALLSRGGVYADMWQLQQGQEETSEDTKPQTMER
Dynein cargo inh – dynein cargo transport inhibition. 3617.4 mouse cells, GR-EGFP nuclear translocation imaging; test concentration mostly 20 µM; stimulated with dexamethasone, 1 µM; hits give low values. z-score, hits read low. 0.47% of 220,000 active;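 active = plate z-score of nuclear minus cytoplasmic receptor signal below a set negative limit, without overly bright fluorescence or cell loss, cut at about -3.5 in these data, passing the limit was not always enough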;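 also: z-score of nuclear minus cytoplasmic ring GR-EGFP intensity difference per well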
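medium = tetracycline-free induction medium containing charcoal-stripped FBS | probe or stimulus = dexamethasone, 1.0 µM final | timing = 48 h induction, then 1 h compound, then 30 min agonist, 37 °C | detection = automated 10x imaging of fixed Hoechst-stained cells | read-out basis = nuclear versus cytoplasmic GR-EGFP signal, averaged per well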
Dynein inh conf – dynein cargo transport inhibition, confirmation; shares compounds with Dynein cargo inh; 3617.4 GR-EGFP nuclear translocation imaging, dexamethasone-induced; calls only at 20 µM; 69% of 1,000 active;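 active = inhibition of receptor movement into the nucleus at or above a set limit in both runs, with normal cell brightness and cell count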;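 also: dexamethasone at 1 µM final in well for 30 min; nuclear minus cytoplasmic GR-EGFP mean intensity difference in channel 2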
Numbers stand for hits; 0 = inactive; ? = inconclusive; - = no result given; + = active, no number.

SMILES	pCIP destab	Cl transport mod	V-ATPase pHluor	ABCB6 inh 2	Dynein cargo inh	others
COc1cc(C(=O)NC(C)CCc2ccccc2)cc(OC)c1OC (stereo not drawn)	0	-	0	0	-
CCCCn1c(SCC(=O)N2CCC(C)CC2)nc2cc(S(N)(=O)=O)ccc21	0	0	14	0	0
CNc1cncc(-c2cccc(C(=O)N(C)C)c2)n1	-	-	-	0	-
Cc1cc(-c2n[nH]c(=S)n2/N=C/c2ccc(Br)s2)n[nH]1	0	10.3	0	0	0
Cc1ccc(C(=O)NC(=S)N2CCN(c3cc(C)ccc3C)CC2)cc1	0	-	0	0	-
CC1C/C(=N\NC(=O)c2cccnc2)CC(C)(C)C1 (stereo not drawn)	0	0	0	0	0
CC(C)CCNCC1OCc2ccccc2CO1	0	0	0	0	0
CC(C)(c1ccccc1)c1ccc(OCC(O)CNC2CCN(Cc3ccccc3)CC2)cc1 (stereo not drawn)	0	0	0	0	-4.98	Dynein inh conf=0
Cc1cc(C)c(C)c(S(=O)(=O)N2CCC(C(=O)N3CCCCCCC3)CC2)c1C	0	-	0	0	-
Cc1cc(C)c2nc(NC(=O)c3ccco3)sc2c1	0	-	0	0	-
CC1=C(C(=O)N2CCCCCC2)CC(CC(=O)NCCN2CCOCC2)C(=O)N1Cc1ccc(F)cc1 (stereo not drawn)	-	-	-	0	-
CCCCc1cc(=O)oc2cc(OCc3nn[nH]n3)ccc12	0	0	18	0	0
CCSc1ccccc1C(=O)n1nnc2ccccc21	0	0	0	0	-4
CCn1cc(C(=O)NC2CCCc3c2cnn3-c2cccc(C)c2C)cn1 (stereo not drawn)	0	-	0	65.0	-
CC(=O)NC(=S)NNC(=O)COc1ccc(Br)cc1	0	0	0	0	0
CNC(=S)Nc1sc2c(c1C(=O)OC)CCC2	0	52.2	0	0	0
Nc1cccc2c1C(=O)N(C(=O)/C=C/c1cccc(Br)c1)C2=O	0	0	0	0	-4.93	Dynein inh conf=+
C=C1C(=O)[C@@]23[C@H](O)C[C@@H]4C(C)(C)CC[C@H](O)[C@@]4(C)[C@@H]2CC[C@@H]1[C@H]3O	0	0	0	0	-5.46	Dynein inh conf=+
COc1ccc(-c2csc(NS(=O)(=O)c3ccc([N+](=O)[O-])cc3)n2)cc1	0	0	0	0	0
C[C@]1(CC/C(=C/CO)CO)[C@H](CO)CC[C@@]23COC(=O)C2=CCC[C@@H]31	-	-	0	0	-
CCN(CC)C(=O)Cn1c(=O)n(-c2ccc(CC(=O)NCc3ccccc3)cc2)c(=O)c2sccc21	0	0	0	0	0
CC(C)c1nnc(NC(=O)c2nc(S(=O)(=O)Cc3ccccc3F)ncc2Cl)s1	0	-	-	-	-
O=C(NCc1ccc2c(c1)OCO2)c1nc(S(=O)(=O)Cc2ccccc2)ncc1Cl	0	-	0	53	-
O=C(NC(=S)NCCc1ccc(Cl)cc1)c1ccco1	0	-	0	0	0
CC12CCC(C(=O)N(CSC(=S)N/N=C\c3ccccc3)C1=O)C2(C)C (stereo not drawn)	0	23	0	0	0
SMILES	pCIP destab	Cl transport mod	V-ATPase pHluor	ABCB6 inh 2	Dynein cargo inh	others
Cc1c(NC(=S)NC(=O)c2sc3ccccc3c2Cl)cccc1C(=O)O	0	0	0	0	0
Cc1ccc(O)c(C(=O)CC(=O)c2ccc(C(C)(C)C)cc2)c1	0	-	0	0	-
CCC(=O)Nc1sc2c(c1C#N)CCCCC2	0	0	0	0	0
C=C(c1ccccc1C)[n+]1ccccc1	0	-	0	0	-
CC1(CCc2ccccc2)NC(=O)N(CC(=O)N2CCCCCC2)C1=O (stereo not drawn)	-	-	0	0	-
O=C(COC(=O)/C=C/c1ccccc1)NC1CCS(=O)(=O)C1 (stereo not drawn)	-	-	0	0	-
CC(=NNC(=O)COc1cccc(C)c1)c1cccnc1	-	-	0	0	-
COc1ccccc1N1CCN(S(=O)(=O)c2ccc3nc(-c4ccccc4)[nH]c3c2)CC1	0	0	0	0	0
COc1ccc(/C=C2\C(=O)ON=C2c2ccccc2)cc1	0	-	0	0	-
COc1ccc(NC2CCCCC2NS(=O)(=O)c2ccc(C)cc2)cc1 (stereo not drawn)	0	-	21.0	0	-
O=C(N/N=C\c1cc(Br)c(Br)o1)c1cncc(Br)c1	0	16.3	0	0	0
CCOC(=O)c1c2ccc(OCC(=O)N/N=C/c3ccc(Cl)cc3)cc2n2ccccc12	0	0	-	-	0	Dynein inh conf=0
S=c1[nH]nc(COc2ccccc2)n1C1CCCCC1	0	11.5	0	0	0
O=C(/C=C/c1ccc(F)cc1)c1ccccc1Br	0	0	0	0	-5.67	Dynein inh conf=+
CCOC(=O)c1c(N)sc2c1CCC(C)C2 (stereo not drawn)	0	0	0	0	0
C=C1C(=O)[C@@]23[C@H](O)C[C@@H]4C(C)(C)CC[C@H](O)[C@]4(C)[C@@H]2C[C@H](O)[C@@H]1[C@H]3O	0	0	0	0	-5.11	Dynein inh conf=+
CN(C(=O)COC(=O)c1ccccc1SCC(=O)N1CCCC1)c1ccccc1	0	-	0	0	-
CCOc1ccccc1NC(=O)CN1C(=O)C(C)SC(C)C1=O (stereo not drawn)	0	0	0	0	0
O=[N+]([O-])c1ccc(/C=N/Nc2ncccc2[N+](=O)[O-])s1	-	-	0	0	-
Cn1nc(C(=O)Nc2ccccc2)c2c1-c1ccccc1S(=O)(=O)C2	0	-	14	0	-
Cc1cccc(N2CCN(C(=O)Cn3sc4nc(C)cc(C)c4c3=O)CC2C)c1 (stereo not drawn)	0	-	0	0	-4.4	Dynein inh conf=?
Cc1ccc(C(=O)Nc2nnc(SCC(=O)N3CCCc4ccccc43)s2)cc1	0	0	9.0	0	0
CC1(C)CC(=O)c2c(Cc3ccccc3)n[nH]c2C1	0	0	0	0	0
O=C(NC(=S)N1CCOCC1)C12CC3CCC(CC(C3)C1)C2	0	0	0	0	0
Cc1cc(C)cc(NS(=O)(=O)c2ccc(NC(=S)NC(=O)c3cccs3)cc2)c1	0	0	0	0	0
SMILES	pCIP destab	Cl transport mod	V-ATPase pHluor	ABCB6 inh 2	Dynein cargo inh	others
Oc1c(N=Nc2ccccn2)ccc2ccccc12	0	52.6	0	0	0
Cc1csc(Sc2ccc(S(=O)(=O)N3CCCC3)cn2)n1	0	-	0	0	0
O=C(CCl)N(C/C=C/c1ccccc1)c1ccc2c(c1)OCCO2	0	0	0	0	-3.95	Dynein inh conf=+
Cc1ccccc1NC(=O)COC(=O)c1ccc(S(C)(=O)=O)c([N+](=O)[O-])c1	0	0	0	0	-4.42	Dynein inh conf=+
CC(C)Oc1cccc(C(=O)NC(=S)Nc2ccccc2)c1	0	45.6	0	0	0
O=C(OCn1ncc(Br)c(Br)c1=O)c1ccccc1Cl	0	-	0	46.0	0
O=C(Cn1ncc(Cl)c(Cl)c1=O)N1CCN(Cc2ccccc2)CC1	0	0	0	0	-5.05	Dynein inh conf=+
CCCC(=O)Nc1c2c(nn1-c1ccccc1)CSC2	0	-	0	0	-

Screening data: PubChem, several laboratories
